Results reported in ChEMBL document CHEMBL2429835.
Values after ≈ are worked out from the molar mass of the structure shown. Active and inactive are the calls of the source. The rule behind the calls is not given here.

Experiments:
[1] = tested on: Mycobacterium marinum; experiment: Antimycobacterial activity against Mycobacterium marinum ATCC 927 after 6 days by microplate Alamar blue assay; assay type: functional; details: ATCC 927, 144 h
[2] = tested on: Mycobacterium avium; experiment: Antimycobacterial activity against Mycobacterium avium ATCC 15769 at 100 ug/ml after 7 days by microplate Alamar blue assay; assay type: functional, organism-based
Outline: (§1)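 MABA in 7H12 (M. abscessus, M. bovis BCG) or 7H9 (others). Pre-dye incubation: M. abscessus 37 °C 3 days; BCG 37 °C 7 days; M. chelonae 30 °C 3 days; M. marinum 30 °C 5 days; M. avium and M. kansasii 37 °C 6 days. Then 20% Tween80 plus Alamar blue added: 4 h (abscessus), 6 days (chelonae), 1 day (others). Tested at 100 μg/mL.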

[3] = tested on: Mycobacterium kansasii; experiment: Antimycobacterial activity against Mycobacterium kansasii ATCC 12478 at 100 ug/ml after 7 days by microplate Alamar blue assay; assay type: functional; outline: as §1
[4] = tested on: Mycobacteroides abscessus; experiment: Antimycobacterial activity against Mycobacterium abscessus ATCC 19977 at 100 ug/ml after 7 days by microplate Alamar blue assay; assay type: functional
[5] = tested on: Mycobacteroides chelonae; experiment: Antimycobacterial activity against Mycobacterium chelonae ATCC 35752 at 100 ug/ml after 9 days by microplate Alamar blue assay; assay type: functional, organism-based; outline: as §1
[6] = tested on: Mycolicibacterium smegmatis; experiment: Antimycobacterial activity against Mycobacterium smegmatis MC2 155 at 100 ug/ml after 3 days by microplate Alamar blue assay; assay type: functional, organism-based; details: str. MC2 155
Outline: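 MABA: 37 °C for 3 days, then Tween80 (20%) and Alamar blue added, 4 h further incubation; fluorescence read-out. Tested at 100 μg/mL.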

[7] = tested on: Streptococcus pneumoniae; experiment: Antibacterial activity against Streptococcus pneumoniae at 100 ug/ml; assay type: functional, organism-based
Outline: (§2)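 Broth microdilution per NCCLS guidelines; growth read spectrophotometrically at 570 nm, except S. pneumoniae at 490 nm, which was tested with 2% HBL supplement. Compounds tested up to 100 μg/mL.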

[8] = tested on: Acinetobacter baumannii; experiment: Antibacterial activity against Acinetobacter baumannii at 100 ug/ml by broth microdilution method; assay type: functional, organism-based
[9] = tested on: Pseudomonas aeruginosa; experiment: Antibacterial activity against Pseudomonas aeruginosa ATCC 27853 at 100 ug/ml by broth microdilution method; assay type: functional, organism-based; outline: as §2
[10] = tested on: Enterococcus faecalis; experiment: Antibacterial activity against Enterococcus faecalis ATCC 29212 at 100 ug/ml by broth microdilution method; assay type: functional, organism-based; outline: as §2
[11] = tested on: Candida albicans; experiment: Antifungal activity against Candida albicans ATCC 90028 at 100 ug/ml by broth microdilution method; assay type: functional, organism-based; outline: as §2
[12] = tested on: Escherichia coli; experiment: Antibacterial activity against Escherichia coli ATCC 25922 at 100 ug/ml by broth microdilution method; assay type: functional, organism-based; outline: as §2
[13] = tested on: Staphylococcus aureus; experiment: Antibacterial activity against Staphylococcus aureus ATCC 29213 at 100 ug/ml by broth microdilution method; assay type: functional, organism-based; outline: as §2
[14] = Selectivity index, ratio of IC50 for african green monkey Vero cells to MIC90 for Mycobacterium tuberculosis H37Rv ATCC 27294 by microplate Alamar blue assay; assay type: functional
[15] = tested on: Mycobacterium tuberculosis; experiment: Antimycobacterial activity against Mycobacterium tuberculosis H37Rv ATCC 27294 incubated for 10 days under low oxygen condition followed by normoxic environment for 28 hrs by low oxygen recovery assay; assay type: functional
Outline: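 Luciferase (luxAB) reporter strain adapted to low oxygen in a fermenter. Exposed to samples for 10 days at 37 °C under hypoxia, then 28 h normoxic at 37 °C. Luminescence read; MIC is the lowest concentration cutting luminescence by ≥90% versus untreated cultures.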

[16] = tested on: Mycobacterium tuberculosis; experiment: Antimycobacterial activity against Mycobacterium tuberculosis H37Rv ATCC 27294 by microplate Alamar blue assay; assay type: functional
Outline: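 Strain (H37Rv or ATCC single-drug-resistant isolates) grown to late log phase in 7H9 with 0.2% glycerol, 0.05% Tween80, 10% OADC. Cells washed into PBS, passed through 8 μm filter, frozen; CFU titred on 7H11 agar. MABA MIC is the lowest concentration giving ≥90% growth inhibition versus untreated controls.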

[17] = tested on: Mycobacterium marinum; experiment: Antimycobacterial activity against Mycobacterium marinum ATCC 927 at 100 ug/ml after 6 days by microplate Alamar blue assay; assay type: functional, organism-based; outline: as §1
[18] = tested on: Vero; experiment: Cytotoxicity against african green monkey Vero cells after 72 hrs by MTS-PMS assay; assay type: cell-based; details: Chlorocebus sabaeus
Outline: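 Vero cells in EMEM with 10% FBS at 37 °C, 5% CO2, diluted to 10^6 cells/mL. Exposed to 2-fold serial dilutions for 72 h at 37 °C.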

[19] = tested on: Mycobacterium kansasii; experiment: Antimycobacterial activity against Mycobacterium kansasii ATCC 12478 after 7 days by microplate Alamar blue assay; assay type: functional; details: ATCC 12478, 168 h; outline: as §1

SMILES | MIC90 [1] [µg/mL] | Activity [2] | Activity [3] | Activity [4] | Activity [5] | Activity [6] | Activity [7] | Activity [8] | Activity [9] | Activity [10] | Activity [11] | Activity [12] | Activity [13] | Selectivity Index [14] | MIC90 [15] [µg/mL] | MIC90 [16] [µg/mL] | Activity [17] | IC50 [18] [µg/mL] | MIC90 [19] [µg/mL]
CCOC(=O)c1c(-c2ccccc2)c2cc(Cl)ccc2oc1=O | 97.1 (≈ 295 µM) | inactive | inactive | inactive | inactive | inactive | inactive | inactive | inactive | inactive | inactive | inactive | inactive | 0.82 | 37.1 (≈ 113 µM) | 44.7 (≈ 136 µM) | – | – | –
CCOC(=O)c1c(-c2ccccc2)c2ccc(Cl)cc2oc1=O | – | inactive | inactive | inactive | inactive | inactive | inactive | inactive | inactive | inactive | inactive | inactive | inactive | 1.1 | 23.2 (≈ 70.6 µM) | 35.9 (≈ 109 µM) | inactive | 39.4 (≈ 120 µM) | –
NNC(=O)c1ccncc1 [ISONIAZID] | – | – | – | – | – | – | – | – | – | – | – | – | – | – | – | 0.03 (≈ 0.219 µM) | – | > 100 | –
CO[C@H]1/C=C/O[C@@]2(C)Oc3c(C)c(O)c4c(O)c(c(/C=N/N5CCN(C)CC5)c(O)c4c3C2=O)NC(=O)/C(C)=C\C=C\[C@H](C)[C@H](O)[C@@H](C)[C@@H](O)[C@@H](C)[C@H](OC(C)=O)[C@@H]1C [RIFAMPIN] | – | – | – | – | – | – | – | – | – | – | – | – | – | – | < 0.05 | 0.08 (≈ 0.0972 µM) | – | > 100 | –
O=c1cc(-c2ccccc2)c2ccc(Cl)cc2o1 | – | inactive | – | inactive | inactive | inactive | inactive | inactive | inactive | inactive | inactive | inactive | inactive | 1.27 | 21.9 (≈ 85.3 µM) | 23.9 (≈ 93.1 µM) | inactive | 30.4 (≈ 118 µM) | 49.3 (≈ 192 µM)
O=[N+]([O-])c1cn2c(n1)OC[C@@H](OCc1ccc(OC(F)(F)F)cc1)C2 [PRETOMANID] | – | – | – | – | – | – | – | – | – | – | – | – | – | >5000 | 0.25 (≈ 0.696 µM) | 0.02 (≈ 0.0557 µM) | – | > 100 | –
O=c1cc(-c2ccccc2)c2cc(Cl)ccc2o1 | – | inactive | inactive | inactive | inactive | inactive | inactive | inactive | inactive | inactive | inactive | inactive | inactive | – | – | > 100 | inactive | > 100 | –
CN[C@@H]1[C@H](O[C@H]2[C@H](O[C@H]3[C@H](O)[C@@H](O)[C@H](N=C(N)N)[C@@H](O)[C@@H]3N=C(N)N)O[C@@H](C)[C@]2(O)C=O)O[C@@H](CO)[C@H](O)[C@H]1O [STREPTOMYCIN] | – | – | – | – | – | – | – | – | – | – | – | – | – | >833 | 1.07 (≈ 1.84 µM) | 0.12 (≈ 0.206 µM) | – | > 100 | –
N[C@@H]1CONC1=O [CYCLOSERINE] | – | – | – | – | – | – | – | – | – | – | – | – | – | >17 | – | 6.02 (≈ 59 µM) | – | > 100 | –
NC[C@H]1O[C@H](O[C@H]2[C@H](O)[C@@H](O[C@H]3O[C@H](CO)[C@@H](O)[C@H](N)[C@H]3O)[C@H](N)C[C@@H]2N)[C@H](O)[C@@H](O)[C@@H]1O [KANAMYCIN] | – | – | – | – | – | – | – | – | – | – | – | – | – | >154 | – | 0.65 (≈ 1.34 µM) | – | > 100 | –
